High-throughput results from PubChem BioAssay.
Shown are actives, neighbours in structure and some others; about 2.4% of the full set was active somewhere.
MC4R antagonist: human MC4R antagonism in cAMP assay | MC4R-expressing cells, MTII-stimulated cAMP, LANCE TR-FRET | inhibition, % at 6.5 µM | 0.48% of 360,000 active | AID 540295;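 active = inhibition above its plate's cutoff, the mean of tested wells on that plate plus 3 SD, cut at about 29% in these data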
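system = U2OS cells with stable human MC4R expression | also added = Melanotan II challenge after compound preincubation | dosing = one concentration, 6.5 µM nominal | incubation = compound 30 min, challenge 1 h, detection 1 h | measured by = TR-FRET with Eu-cAMP and labeled anti-cAMP, 671 nm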
OPRM1-OPRD1 inv: mu-delta opioid heterodimer inverse agonism; cell-based MOR-DOR heterodimer luminescence; inhibition, % at 9.3 µM; P35372+P41143; 0.21% of 340,000 active; in the data active = inhibition above about 22%, passing the limit was not always enough
Target sequence (P35372 whole entry, looked up): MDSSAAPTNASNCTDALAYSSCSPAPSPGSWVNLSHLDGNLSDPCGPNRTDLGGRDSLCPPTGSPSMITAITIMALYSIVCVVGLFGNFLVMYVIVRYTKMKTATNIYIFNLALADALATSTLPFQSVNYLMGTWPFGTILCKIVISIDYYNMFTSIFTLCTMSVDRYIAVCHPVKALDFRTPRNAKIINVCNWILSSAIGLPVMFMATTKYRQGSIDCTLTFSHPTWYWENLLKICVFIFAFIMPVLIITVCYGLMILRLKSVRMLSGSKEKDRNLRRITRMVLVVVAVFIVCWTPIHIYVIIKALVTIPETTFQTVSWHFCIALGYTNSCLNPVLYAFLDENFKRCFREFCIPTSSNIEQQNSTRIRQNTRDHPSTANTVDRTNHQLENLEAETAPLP
Target sequence (P41143 whole entry, looked up): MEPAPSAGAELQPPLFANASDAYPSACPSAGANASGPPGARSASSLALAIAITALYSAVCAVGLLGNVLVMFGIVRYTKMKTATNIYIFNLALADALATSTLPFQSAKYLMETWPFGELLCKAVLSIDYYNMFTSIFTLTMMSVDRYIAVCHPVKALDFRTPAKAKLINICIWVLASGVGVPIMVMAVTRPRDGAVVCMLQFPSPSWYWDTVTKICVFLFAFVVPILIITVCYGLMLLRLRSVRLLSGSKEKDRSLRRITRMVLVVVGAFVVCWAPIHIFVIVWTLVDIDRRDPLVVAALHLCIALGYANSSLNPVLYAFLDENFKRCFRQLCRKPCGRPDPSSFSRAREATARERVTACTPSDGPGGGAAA
HTR5A inv ctr: inverse agonist of human HTR5A in OPRM1-OPRD1 counter-screen | HTR5A cell line, luminescence, inverse agonism | inhibition, % at 9.3 µM | 0.083% of 340,000 active | AID 504634; in the data active = inhibition mostly above about 23%, no sharp cut-off; inactive = mostly below about 18%
MC4R ag barr: human MC4R agonism via beta-arrestin | U2OS MC4R beta-arrestin complementation, luminescence; percent of melanotan II response, DMSO zero | 0.98% of 360,000 active | activation, % at 8.9 µM | P32245;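 active = activation above a per-plate cutoff, the mean activation of sample wells on that plate plus 3 SD, cut at about 8% in these data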
MOR-DOR ag: agonists of human mu-delta opioid receptor heterodimerization; cells, OPRM1-OPRD1 heterodimerization, luminescence; activation, % at 9.3 µM; P35372+P41143; 0.3% of 340,000 active; AID 504326; in the data active = activation above about 18%
HTR5A ag ctr: counter-screen for OPRM1-OPRD1 agonists: human HTR5A agonism; HTR5A agonist assay, luminescence, cell-based; AID 504692; P47898; activation, % at 9.3 µM; 0.61% of 340,000 active; in the data active = activation mostly above about 9.5%, no sharp cut-off; inactive = mostly below about 7.6%
MC4R barr conf: human MC4R beta-arrestin agonism confirmation; shares compounds with MC4R ag barr; U2OS MC4R beta-arrestin recruitment, luminescence; scaled DMSO 0%, Melanotan II 100%; activation, % at 8.9 µM; 31% of 2,400 active;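 active = mean activation across replicates above the hit cutoff set in the earlier primary screen, cut at about 8% in these data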
MOR-DOR barr ag: counter-screen for MC4R agonists: agonists of mu-delta opioid heterodimer | 5.8% of 2,400 active | AID 602194 | shares compounds with MC4R ag barr | U2OS PathHunter beta-arrestin, beta-gal luminescence; percent of deltorphin B response, DMSO zero | activation, % at 9.2 µM;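 active = mean activation across replicates exceeds the hit threshold derived in the earlier primary screen, cut at about 18% in these data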
A number is an active result; i = inactive; nt = no result given.

SMILES	MC4R antagonist	OPRM1-OPRD1 inv	HTR5A inv ctr	MC4R ag barr	MOR-DOR ag	HTR5A ag ctr	MC4R barr conf	MOR-DOR barr ag
CCOC(=O)c1c(C)[nH]c(C(=O)COC(=O)c2cc(C)oc2C)c1C	i	i	i	19	i	i	9.9	i
COc1ccccc1NC(=O)Nc1nc(C(N)Cc2ccc(Cl)cc2)cs1 (stereo unspecified)	i	nt	nt	13	nt	nt	22	i
CCOC(=O)c1cc(NC(=O)c2ccc(C)cc2)c(=O)oc1-c1ccccc1	i	i	i	11	i	i	i	i
O=C(CN1C(=O)NC2(CCCCCCC2)C1=O)N1CCc2ccccc2C1	i	i	i	i	i	i	nt	nt
O=C(COC(=O)c1cc2ccccc2cc1O)Nc1cccnc1Cl	i	i	i	i	i	i	nt	nt
C=CCn1c(C)csc1=Nc1ccc(C(=O)O)cc1	i	i	i	i	i	i	nt	nt
CCOc1ccc(C(=O)NC(=S)Nc2ccc(NC(=O)c3ccco3)c(C)c2)cc1[N+](=O)[O-]	i	i	i	10	i	i	i	i
O=C(NCCCN1CCOCC1)/C(=C/c1cccnc1)NC(=O)c1ccccc1	i	i	i	i	i	i	nt	nt
CCOc1ccccc1NC(=S)N1CCC(NC(=O)NC23CC4CC(CC(C4)C2)C3)CC1	i	i	i	i	i	i	nt	nt
Cc1cccc(OCc2nnc(NC(=O)Cc3cccs3)s2)c1	i	i	i	34.0	i	i	9.9	i
Cc1c(N2C(=O)c3cccc4cccc(c34)C2=O)cnn1C	i	i	i	i	i	i	nt	nt
CCCCOC(=O)Cn1c2ccc(OC)cc2c2nc3ccccc3nc21	i	i	i	i	i	i	nt	nt
Cc1c(C(=O)Nc2ccccc2F)sc2ncn(CC(=O)N3CCOCC3)c(=O)c12	i	i	i	i	i	i	nt	nt
NC(Cc1ccc(Cl)cc1)c1csc(Nc2ccc(C(=O)c3ccccc3)cc2)n1 (stereo unspecified)	i	nt	nt	12	nt	nt	18	19
O=C(COC(=O)/C=C/c1cccs1)Nc1ccc2ccccc2c1	i	i	i	16	i	i	i	i
O=C(CCCCCNc1nc(=S)[nH]c2ccccc12)NCCc1ccc(Cl)cc1	i	i	i	12	i	i	11	i
COc1ccc(NC(=O)CSc2nc3ccccc3c(=O)n2CCNC(C)=O)cc1	i	i	i	i	i	i	nt	nt
CC1(C)Oc2ccc3ccc(=O)oc3c2/C(=C/Nc2ccccc2)C1=O	i	i	i	9.8	i	i	i	i
CCOC(=O)c1ccc(Nc2ncnc3c2cnn3C)cc1	i	i	i	i	i	i	nt	nt
COc1cc(OC)nc(Nc2nc(C(N)Cc3ccc(Cl)cc3)cs2)n1 (stereo unspecified)	i	nt	nt	21	nt	nt	i	i
Cc1ccc(/C=C2/SC(=S)N(CCCC(=O)Nc3ccc(O)cc3)C2=O)cc1	i	i	i	17	i	i	i	i
Cc1ccccc1N1CCN(C2CCCN(C(=O)CCN3CCCCC3=O)C2)CC1 (stereo unspecified)	i	i	i	i	i	i	nt	nt
CCOC(=O)c1c(Nc2ccccc2)sc(/C=C2\C=Nc3ccccc32)c1O	i	i	i	15	i	i	i	i
CCc1nc2ccc(C(=O)NC3CCN(Cc4ccccc4)CC3)cn2c1N(C)Cc1cc2ccccc2s1	i	nt	nt	i	nt	nt	nt	nt
CCOc1ccc(-c2cc(CCCC(=O)NCCc3ccc(OC)c(OC)c3OC)no2)cc1	i	i	i	24	i	i	i	i
SMILES	MC4R antagonist	OPRM1-OPRD1 inv	HTR5A inv ctr	MC4R ag barr	MOR-DOR ag	HTR5A ag ctr	MC4R barr conf	MOR-DOR barr ag
COc1cccc(-c2cnc3c(NC=O)cc(-c4ccc(OC)cc4OC)cn23)c1	i	nt	nt	14	nt	nt	12	i
CC(=O)c1ccc(NC(=O)CSc2n[nH]c(-c3cccnc3)n2)cc1	i	i	i	i	i	i	nt	nt
COc1cc(NS(=O)(=O)c2ccc(NC(=S)NC(=O)c3sc4ccccc4c3Cl)cc2)ncn1	i	i	i	14.7	i	i	18.9	i
CC1(C(=O)NS(=O)(=O)c2cccc(C#N)c2)CCN1C(=O)c1ccco1 (stereo unspecified)	i	nt	nt	i	nt	nt	nt	nt
CN(Cc1ccon1)Cc1cn(C)nc1-c1ccc2c(c1)OCCO2	i	i	i	i	i	i	nt	nt
CS(=O)(=O)c1ccc2nc(NC(=O)C3CC3)sc2c1	i	nt	nt	i	nt	nt	nt	nt
CN(C(=O)COC(=O)c1cc2c(s1)CCCCC2)C1CCS(=O)(=O)C1 (stereo unspecified)	i	i	i	i	i	i	nt	nt
COc1cccc(-c2cc(C(=O)Nc3ccc4c(c3)OCO4)no2)c1	i	i	i	16	i	i	i	i
N#CC(c1ccc(=O)[nH]n1)c1ccc(Cl)cc1Cl (stereo unspecified)	i	i	i	i	i	i	nt	nt
c1ccc(-c2nnc(-c3c[nH]c4ccccc34)nc2-c2ccccc2)cc1	i	i	i	15	i	i	i	i
CCN(CC)c1ccc2cc(-c3nc4ccccc4[nH]3)c(=O)oc2c1	i	i	i	i	i	i	nt	nt
O=C(CSc1nc2cc(Cl)ccc2s1)NC1CCCc2ccccc21 (stereo unspecified)	i	i	i	i	i	i	nt	nt
COc1cc(NC(=O)c2oc3ccccc3c2C)ccc1NC(=O)c1ccco1	i	i	i	9.7	i	i	i	i
Cc1ccc2c(c1)C(=O)C(=O)N2CCCOc1ccccc1C	i	i	i	i	i	i	nt	nt
COCCCNC(=O)CSc1nc2ccccc2c(=O)n1CCc1ccc(S(N)(=O)=O)cc1	i	i	i	i	i	i	nt	nt
Cc1nc(C)c(NC(=O)N2CCc3ccccc32)cc1NC(=O)N1CCc2ccccc21	i	i	i	25	i	i	i	i
CC(C)CC(N)c1csc(NC(=O)C(c2ccccc2)c2ccccc2)n1 (stereo unspecified)	i	nt	nt	13	nt	nt	16	24
COc1ccc(-c2cc(C(F)(F)F)nc(SCC(=O)NCc3cccs3)n2)cc1	i	i	i	15.9	i	i	i	i
N#CC(=Cc1ccccn1)c1nc(-c2ccc(Cl)cc2)cs1	i	nt	nt	17	nt	nt	i	i
COc1ccc(CCC(=O)Nc2ccc(S(=O)(=O)Nc3nccc(C)n3)cc2)cc1	i	i	i	i	i	i	nt	nt
Cc1ccccc1CS(=O)(=O)Cc1ccc(C(=O)NCCc2ccccc2)o1	i	i	i	i	i	i	nt	nt
COCCn1c(SCC(=O)Nc2ccc(NC(=O)c3ccco3)c(OC)c2)nc2ccccc2c1=O	i	i	i	27	i	i	i	i
